ChEMBL document CHEMBL1139413, “Discovery of the first potent and orally efficacious agonist of the orphan G-protein coupled receptor 119” (J Med Chem, 2008)

Legend:
[1] = molecular target: T1, Glucose-dependent insulinotropic receptor (Homo sapiens, UniProt Q8TDV5); test: Agonist activity at GPR119 expressed in HEK293 cells assessed as cAMP level by flash plate assay; format: functional, cell-based
T1 sequence (Q8TDV5 whole entry): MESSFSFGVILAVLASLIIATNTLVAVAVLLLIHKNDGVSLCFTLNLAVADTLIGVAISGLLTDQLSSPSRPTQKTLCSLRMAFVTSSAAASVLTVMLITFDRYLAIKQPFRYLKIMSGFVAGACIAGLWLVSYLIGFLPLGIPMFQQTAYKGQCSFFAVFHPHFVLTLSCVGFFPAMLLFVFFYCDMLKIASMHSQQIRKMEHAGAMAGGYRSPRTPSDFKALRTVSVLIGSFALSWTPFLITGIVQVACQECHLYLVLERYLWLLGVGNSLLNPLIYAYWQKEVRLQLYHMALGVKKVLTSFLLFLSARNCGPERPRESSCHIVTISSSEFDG
Procedure, shortened: (§1)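 HEK293 cells transiently transfected with GPR119; crude plasma membranes prepared 48 h post-transfection. Membrane adenylyl cyclase read by FlashPlate cAMP kit: 15 µg membrane protein, 60 min at room temperature in 20 mM HEPES pH 7.4 with 10 µM GTP, 0.1 mM ATP, 500 µM IBMX, 10 mM phosphocreatine, creatine phosphokinase. cAMP from on-plate standard curve; usually n = 1 or 2.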

[2] = molecular target: T1, Glucose-dependent insulinotropic receptor; test: Inverse agonist activity at GPR119 expressed in HEK293 cells assessed as cAMP level by flash plate assay; format: functional, cell-based; procedure, shortened: as §1
[3] = molecular target: T1, Glucose-dependent insulinotropic receptor; test: Agonist activity at […] transfected in Xenopus dermal melanophore assessed as dispersion of melatonin-induced pigmentation; format: functional
Procedure, shortened: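 Cultured Xenopus dermal melanophores transiently transfected with GPR119 plasmid, plated in 384-well format. At 48 h post-transfection, pigment aggregated with melatonin (10nM, 1 h), then compounds applied for 1 h. Pigment dispersion read as absorbance (light transmission) to build concentration-response curves; EC50 with log SD, number of determinations given.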

With `CCOC(=O)C1CCN(c2ncnc(Oc3ccc(S(C)(=O)=O)cc3)c2[N+](=O)[O-])CC1` the EC50 [1] was 1900 nM.

`CCOC(=O)C1CCN(c2ncnc(Oc3cc(C(F)(F)F)nn3C)c2[N+](=O)[O-])CC1` showed an IC50 [2] of 84 nM.

With `CC(C)c1noc(C2CCN(c3ncnc(Nc4ccc(S(C)(=O)=O)cc4)c3[N+](=O)[O-])CC2)n1` the EC50 [3] was 5.8 nM.

`CCS(=O)(=O)c1ccc(Nc2ncnc(N3CCC(c4nc(C(C)C)[n-][o+]4)CC3)c2[N+](=O)[O-])c(F)c1` gave an EC50 [3] of 7 nM.

Work on `CCOC(=O)C1CCN(c2ncnc(Oc3ccc(S(N)(=O)=O)cc3)c2[N+](=O)[O-])CC1` yielded an EC50 [1] of 3000 nM.

`CCOC(=O)C1CCN(c2ncnc(Oc3ccc(-n4cncn4)cc3)c2[N+](=O)[O-])CC1` showed an EC50 [1] of 2500 nM.

In the case of `CCc1noc(C2CCN(c3ncnc(Nc4ccc(S(C)(=O)=O)cc4)c3[N+](=O)[O-])CC2)n1`, the EC50 [3] is reported as 10 nM.

In the case of `CCOC(=O)C1CCN(c2ncnc(Oc3ccc(OCCOC)cc3)c2[N+](=O)[O-])CC1`, the IC50 [2] is reported as 500 nM.

For `CC(C)(C)c1noc(C2CCN(c3ncnc(Nc4ccc(S(C)(=O)=O)cc4)c3[N+](=O)[O-])CC2)n1`, the EC50 [3] was 1.5 nM.

Work on `CC(C)c1noc(C2CCN(c3ncnc(Nc4ccc(S(=O)(=O)C(C)C)cc4)c3[N+](=O)[O-])CC2)n1` yielded an EC50 [3] of 7.8 nM.

Work on `CCOC(=O)C1CCN(c2ncnc(Oc3ccc(Br)cc3)c2[N+](=O)[O-])CC1` yielded an IC50 [2] of 50 nM.

Compound `CS(=O)(=O)c1ccc(Nc2ncnc(N3CCC(c4nc(-c5cccc(C(F)(F)F)c5)no4)CC3)c2[N+](=O)[O-])cc1` has an EC50 [3] of 24 nM.

With `CCOC(=O)C1CCN(c2ncnc(Nc3ccc(-n4cncn4)cc3)c2[N+](=O)[O-])CC1` the EC50 [1] was 400 nM.

In the case of `CCOC(=O)C1CCN(c2ncnc(Oc3ccc(C(=O)CC(=O)OC)cc3)c2[N+](=O)[O-])CC1`, the EC50 [1] is reported as 1000 nM.
